Reference: ChEMBL document CHEMBL3588757, “Structure-based design, synthesis and biological testing of piperazine-linked bis-epipodophyllotoxin etoposide analogs” (Bioorg Med Chem, 2015)

Key:
K562 = test: Cytotoxicity against human K562 cells assessed as cell growth inhibition after 72 hrs by MTS assay; assay type: functional, cell-based; conditions: K562, 72 h
SF-268 = test: Cytotoxicity against human SF268 cells assessed as cell growth at 50 uM by SRB assay; assay type: functional; conditions: read-out: Activity
SK-MEL-28 = test: Cytotoxicity against human SK-MEL-28 cells assessed as cell growth at 50 uM by SRB assay; assay type: functional; conditions: read-out: Activity
SK-MEL-5 [1] = test: Cytotoxicity against human SK-MEL-5 cells assessed as cell growth at 50 uM by SRB assay; assay type: functional; conditions: read-out: Activity
IGROV-1 = test: Cytotoxicity against human IGROV1 cells assessed as cell growth at 50 uM by SRB assay; assay type: functional; conditions: read-out: Activity
CAKI-1 [2] = test: Cytotoxicity against human Caki1 cells assessed as cell growth at 50 uM by SRB assay; assay type: functional; conditions: read-out: Activity
UO-31 [3] = test: Cytotoxicity against human UO31 cells assessed as cell growth at 50 uM by SRB assay; assay type: functional; conditions: read-out: Activity
BT-549 [4] = test: Cytotoxicity against human BT549 cells assessed as cell growth at 50 uM by SRB assay; assay type: functional; conditions: read-out: Activity
NCI-H322M [5] = test: Cytotoxicity against human NCI-H322M cells by SRB assay; assay type: functional
Procedure, shortened: (§1)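 NCI-60 panel screen; 5-dose testing giving GI50 per cell line, plus a single 10 µM one-dose test. Method details not given beyond the NCI screen.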

KM12 [6] = test: Cytotoxicity against human KM12 cells by SRB assay; assay type: functional; procedure, shortened: as §1
CAKI-1 [7] = test: Cytotoxicity against human Caki1 cells by SRB assay; assay type: functional
SN12C [8] = test: Cytotoxicity against human SN12C cells by SRB assay; assay type: functional; procedure, shortened: as §1
PC-3 = test: Cytotoxicity against human PC3 cells by SRB assay; assay type: functional; procedure, shortened: as §1
BT-549 [9] = test: Cytotoxicity against human BT549 cells by SRB assay; assay type: functional
HL-60(TB) [10] = test: Cytotoxicity against human HL-60(TB) cells assessed as cell growth at 0.005 uM by SRB assay; assay type: functional; conditions: read-out: Activity
Procedure, shortened: (§2)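 Measured in the NCI-60 human tumour cell line panel using five-dose testing. Growth was recorded at each dose for each cell line, and a GI50 was derived for each line.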

SF-539 = test: Cytotoxicity against human SF539 cells assessed as cell growth at 0.005 uM by SRB assay; assay type: functional; conditions: read-out: Activity
SNB-19 = test: Cytotoxicity against human SNB19 cells assessed as cell growth at 0.005 uM by SRB assay; assay type: functional; conditions: read-out: Activity
SK-MEL-5 [11] = test: Cytotoxicity against human SK-MEL-5 cells assessed as cell growth at 0.005 uM by SRB assay; assay type: functional; conditions: read-out: Activity
786-0 = test: Cytotoxicity against human 786-0 cells assessed as cell growth at 0.005 uM by SRB assay; assay type: functional; conditions: read-out: Activity
UO-31 [12] = test: Cytotoxicity against human UO31 cells assessed as cell growth at 0.005 uM by SRB assay; assay type: functional; conditions: read-out: Activity
MDA-MB-468 = test: Cytotoxicity against human MDA-MB-468 cells assessed as cell growth at 0.005 uM by SRB assay; assay type: functional; conditions: read-out: Activity
NCI-H226 = test: Cytotoxicity against human NCI-H226 cells assessed as cell growth at 0.05 uM by SRB assay; assay type: functional; conditions: read-out: Activity
HCT-15 [13] = test: Cytotoxicity against human HCT15 cells assessed as cell growth at 0.05 uM by SRB assay; assay type: functional; conditions: read-out: Activity; procedure, shortened: as §2
LOX IMVI = test: Cytotoxicity against human LOXIMVI cells assessed as cell growth at 0.05 uM by SRB assay; assay type: functional; conditions: read-out: Activity
SK-MEL-5 [14] = test: Cytotoxicity against human SK-MEL-5 cells assessed as cell growth at 0.05 uM by SRB assay; assay type: functional; conditions: read-out: Activity
SN12C [15] = test: Cytotoxicity against human SN12C cells assessed as cell growth at 0.05 uM by SRB assay; assay type: functional; conditions: read-out: Activity
MCF7 = test: Cytotoxicity against human MCF7 cells assessed as cell growth at 0.05 uM by SRB assay; assay type: functional; conditions: read-out: Activity
[16] = Cytotoxicity against human Hs578T cells assessed as cell growth at 0.05 uM by SRB assay; assay type: functional; conditions: Hs-578T, read-out: Activity; procedure, shortened: as §2
NCI-H322M [17] = test: Cytotoxicity against human NCI-H322M cells assessed as cell growth at 0.5 uM by SRB assay; assay type: functional; conditions: read-out: Activity
HCC 2998 [18] = test: Cytotoxicity against human HCC2998 cells assessed as cell growth at 0.5 uM by SRB assay; assay type: functional; conditions: read-out: Activity; procedure, shortened: as §2
HCT-15 [19] = test: Cytotoxicity against human HCT15 cells assessed as cell growth at 0.5 uM by SRB assay; assay type: functional; conditions: read-out: Activity; procedure, shortened: as §2
KM12 [20] = test: Cytotoxicity against human KM12 cells assessed as cell growth at 0.5 uM by SRB assay; assay type: functional; conditions: read-out: Activity
SF-295 = test: Cytotoxicity against human SF295 cells assessed as cell growth at 0.5 uM by SRB assay; assay type: functional; conditions: read-out: Activity
SK-MEL-5 [21] = test: Cytotoxicity against human SK-MEL-5 cells assessed as cell growth at 0.5 uM by SRB assay; assay type: functional; conditions: read-out: Activity
[22] = Cytotoxicity against human NCI-ADR-RES cells assessed as cell growth at 0.5 uM by SRB assay; assay type: functional; conditions: read-out: Activity
SN12C [23] = test: Cytotoxicity against human SN12C cells assessed as cell growth at 0.5 uM by SRB assay; assay type: functional; conditions: read-out: Activity
CCRF-CEM [24] = test: Cytotoxicity against human CCRF-CEM cells assessed as cell growth at 5 uM by SRB assay; assay type: functional; conditions: read-out: Activity
MOLT-4 = test: Cytotoxicity against human MOLT4 cells assessed as cell growth at 5 uM by SRB assay; assay type: functional; conditions: read-out: Activity
COLO 205 = test: Cytotoxicity against human COLO205 cells assessed as cell growth at 5 uM by SRB assay; assay type: functional; conditions: read-out: Activity
HCC 2998 [25] = test: Cytotoxicity against human HCC2998 cells assessed as cell growth at 5 uM by SRB assay; assay type: functional; conditions: read-out: Activity; procedure, shortened: as §2
A498 = test: Cytotoxicity against human A498 cells assessed as cell growth at 5 uM by SRB assay; assay type: functional; conditions: read-out: Activity
DU-145 = test: Cytotoxicity against human DU145 cells assessed as cell growth at 5 uM by SRB assay; assay type: functional; conditions: read-out: Activity; procedure, shortened: as §2
CCRF-CEM [26] = test: Cytotoxicity against human CCRF-CEM cells assessed as cell growth at 50 uM by SRB assay; assay type: functional; conditions: read-out: Activity
HL-60(TB) [27] = test: Cytotoxicity against human HL-60(TB) cells assessed as cell growth at 50 uM by SRB assay; assay type: functional; conditions: read-out: Activity; procedure, shortened: as §2
[28] = read-out: LC50 (the source's name)
[29] = read-out: pLC50 (the source's name) (converted)

Compound: COc1cc([C@@H]2c3cc4c(cc3[C@@H](NC(=O)CN3CCN(CCCCCCCCCCN5CCN(CC(=O)N[C@@H]6c7cc8c(cc7[C@@H](c7cc(OC)c(O)c(OC)c7)[C@H]7C(=O)OC[C@@H]76)OCO8)CC5)CC3)[C@H]3COC(=O)[C@H]23)OCO4)cc(OC)c1O
- IC50 (K562): 44 nM
- growth at 50 µM (SF-268): -40%
- growth at 50 µM (SK-MEL-28): -83%
- growth at 50 µM (SK-MEL-5 [1]): -68%
- growth at 50 µM (IGROV-1): -41%
- growth at 50 µM (CAKI-1 [2]): -97%
- growth at 50 µM (UO-31 [3]): -100%
- growth at 50 µM (BT-549 [4]): -26%
- GI50 (NCI-H322M [5]; read-out: GI50): 387 nM
- CC50 (NCI-H322M [5]; [28]): > 50 µM
- TGI (NCI-H322M [5]; read-out: TGI): 1640 nM
- GI50 (NCI-H322M [5]; read-out: pGI50 (converted)): 389 nM
- CC50 (NCI-H322M [5]; [29]): > 50.1 µM
- TGI (NCI-H322M [5]; read-out: pTGI (converted)): 1620 nM
- GI50 (KM12 [6]; read-out: GI50): 892 nM
- CC50 (KM12 [6]; [28]): > 50 µM
- TGI (KM12 [6]; read-out: TGI): 2950 nM
- GI50 (KM12 [6]; read-out: pGI50 (converted)): 891 nM
- CC50 (KM12 [6]; [29]): > 50.1 µM
- TGI (KM12 [6]; read-out: pTGI (converted)): 2950 nM
- GI50 (CAKI-1 [7]; read-out: GI50): 1930 nM
- CC50 (CAKI-1 [7]; [28]): 21 µM
- TGI (CAKI-1 [7]; read-out: TGI): 8.37 µM
- GI50 (CAKI-1 [7]; read-out: pGI50 (converted)): 1950 nM
- CC50 (CAKI-1 [7]; [29]): 20.9 µM
- TGI (CAKI-1 [7]; read-out: pTGI (converted)): 8.32 µM
- GI50 (SN12C [8]; read-out: GI50): 185 nM
- CC50 (SN12C [8]; [28]): > 50 µM
- TGI (SN12C [8]; read-out: TGI): 5.82 µM
- GI50 (SN12C [8]; read-out: pGI50 (converted)): 186 nM
- CC50 (SN12C [8]; [29]): > 50.1 µM
- TGI (SN12C [8]; read-out: pTGI (converted)): 5.89 µM
- GI50 (PC-3; read-out: GI50): 903 nM
- CC50 (PC-3; [28]): 47.7 µM
- TGI (PC-3; read-out: TGI): 8.94 µM
- GI50 (PC-3; read-out: pGI50 (converted)): 912 nM
- CC50 (PC-3; [29]): 47.9 µM
- TGI (PC-3; read-out: pTGI (converted)): 8.91 µM
- GI50 (BT-549 [9]; read-out: GI50): 576 nM
- TGI (BT-549 [9]; read-out: TGI): 1460 nM
- GI50 (BT-549 [9]; read-out: pGI50 (converted)): 575 nM
- TGI (BT-549 [9]; read-out: pTGI (converted)): 1480 nM
- growth at 0.005 µM (HL-60(TB) [10]): 96%
- growth at 0.005 µM (SF-539): 98%
- growth at 0.005 µM (SNB-19): 99%
- growth at 0.005 µM (SK-MEL-5 [11]): 102%
- growth at 0.005 µM (786-0): 97%
- growth at 0.005 µM (UO-31 [12]): 86%
- growth at 0.005 µM (MDA-MB-468): 95%
- growth at 0.05 µM (NCI-H226): 83%
- growth at 0.05 µM (HCT-15 [13]): 80%
- growth at 0.05 µM (LOX IMVI): 56%
- growth at 0.05 µM (SK-MEL-5 [14]): 96%
- growth at 0.05 µM (SN12C [15]): 80%
- growth at 0.05 µM (MCF7): 61%
- growth at 0.05 µM [16]: 95%
- growth at 0.5 µM (NCI-H322M [17]): 45%
- growth at 0.5 µM (HCC 2998 [18]): 61%
- growth at 0.5 µM (HCT-15 [19]): 45%
- growth at 0.5 µM (KM12 [20]): 74%
- growth at 0.5 µM (SF-295): 61%
- growth at 0.5 µM (SK-MEL-5 [21]): 83%
- growth at 0.5 µM [22]: 101%
- growth at 0.5 µM (SN12C [23]): 27%
- growth at 5 µM (CCRF-CEM [24]): -10%
- growth at 5 µM (MOLT-4): -46%
- growth at 5 µM (COLO 205): -13%
- growth at 5 µM (HCC 2998 [25]): 29%
- growth at 5 µM (A498): -9%
- growth at 5 µM (DU-145): -7%
- growth at 50 µM (CCRF-CEM [26]): 2%
- growth at 50 µM (HL-60(TB) [27]): -46%
